The source made the active and inactive calls. The rule behind the calls is not given here. Side chains are listed from the residue outwards. Peptide text beside a SMILES is read from it. * marks the point of attachment. X3 = O=c1ccn([C@@H]2O[C@H](COCCOCCN*)[C@@H](O)[C@H]2O)c(=O)[nH]1; X2 = O=c1ccn([C@@H]2O[C@H](COCCN*)[C@@H](O)[C@H]2O)c(=O)[nH]1; X1 = O=c1ccn([C@@H]2O[C@H](CN*)[C@@H](O)[C@H]2O)c(=O)[nH]1; X4 = O=C(c1cc(=O)[nH]c2ccccc12)*; 4Amb = NCc1ccc(C(=O)O)cc1
Each compound was assayed against T1, UDP-N-acetylglucosamine--peptide N-acetylglucosaminyltransferase 110 kDa subunit (Homo sapiens) (UniProt O15294) (assay: Competitive inhibition of OGT (unknown origin) at 0.5 mM in presence of RBL_2_410_422 peptide by microarray analysis).
T1 sequence (whole entry): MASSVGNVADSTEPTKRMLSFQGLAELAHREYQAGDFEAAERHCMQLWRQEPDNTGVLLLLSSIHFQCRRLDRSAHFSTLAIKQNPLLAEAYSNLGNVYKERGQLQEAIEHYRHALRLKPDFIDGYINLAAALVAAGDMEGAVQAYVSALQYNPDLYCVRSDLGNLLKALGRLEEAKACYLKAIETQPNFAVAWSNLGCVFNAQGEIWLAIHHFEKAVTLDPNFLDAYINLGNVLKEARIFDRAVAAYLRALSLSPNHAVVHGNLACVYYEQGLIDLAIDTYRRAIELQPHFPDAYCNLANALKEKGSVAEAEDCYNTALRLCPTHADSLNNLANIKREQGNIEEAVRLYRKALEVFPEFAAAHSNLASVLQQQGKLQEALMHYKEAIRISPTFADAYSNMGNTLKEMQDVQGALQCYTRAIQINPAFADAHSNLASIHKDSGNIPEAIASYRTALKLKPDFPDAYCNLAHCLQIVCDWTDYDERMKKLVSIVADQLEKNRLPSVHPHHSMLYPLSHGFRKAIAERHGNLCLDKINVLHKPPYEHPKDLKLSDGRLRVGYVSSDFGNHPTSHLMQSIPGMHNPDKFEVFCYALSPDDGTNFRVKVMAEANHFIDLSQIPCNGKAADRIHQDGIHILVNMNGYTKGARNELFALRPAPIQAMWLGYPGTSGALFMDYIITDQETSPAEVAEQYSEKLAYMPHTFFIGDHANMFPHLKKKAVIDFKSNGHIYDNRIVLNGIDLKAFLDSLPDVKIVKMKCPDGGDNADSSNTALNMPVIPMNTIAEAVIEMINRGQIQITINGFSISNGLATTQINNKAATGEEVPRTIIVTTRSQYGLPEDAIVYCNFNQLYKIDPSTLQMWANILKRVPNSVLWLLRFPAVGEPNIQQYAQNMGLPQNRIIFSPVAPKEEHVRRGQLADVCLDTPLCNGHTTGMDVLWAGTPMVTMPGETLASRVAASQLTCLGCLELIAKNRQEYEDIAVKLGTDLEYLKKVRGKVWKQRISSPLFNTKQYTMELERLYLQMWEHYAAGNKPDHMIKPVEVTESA
Method in brief: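 Peptide microarray with immobilized RBL-2_410–422 as OGT acceptor; inhibitor peptide present at 0.5 mM, water in parallel control. O-GlcNAcylation followed in real time by FITC-labelled antibody binding to O-GlcNAcylated RBL-2_410–422.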

inhibition, active:
H-KENSPCVTPVATA-OH

The compounds below were run against T2, UDP-N-acetylglucosamine--peptide N-acetylglucosaminyltransferase 110 kDa subunit (Homo sapiens, UniProt O15294) (assay: Inhibition of OGT (unknown origin) using UDP-GlcNAc as substrate measured after 2 hrs by UDP-Glo luminescence assay).
T2 sequence (O15294 whole entry): T1 sequence (whole entry)

IC50, 493 µM:
CC(C)[C@H](NC(=O)[C@@H](N)CS)C(=O)N[C@H](C(=O)N1CCC[C@H]1C(=O)N[C@H](C(=O)N[C@@H](CCC(=O)NCCOCCOC[C@H]1O[C@@H](n2ccc(=O)[nH]c2=O)[C@H](O)[C@@H]1O)C(=O)N[C@H](C(=O)N[C@@H](C)C(N)=O)[C@@H](C)O)C(C)C)[C@@H](C)O (H-CVTPVE(X3)TA-NH2)

IC50, 297 µM:
CC(C)[C@H](NC(=O)[C@@H](N)CS)C(=O)N[C@H](C(=O)N1CCC[C@H]1C(=O)N[C@H](C(=O)N[C@@H](CCC(=O)NC[C@H]1O[C@@H](n2ccc(=O)[nH]c2=O)[C@H](O)[C@@H]1O)C(=O)N[C@H](C(=O)N[C@@H](C)C(N)=O)[C@@H](C)O)C(C)C)[C@@H](C)O (H-CVTPVE(X1)TA-NH2)

IC50, 385 µM:
H-CVTPVATA-NH2

IC50, > 1000 µM:
CC(C)[C@H](NC(=O)[C@@H](N)CCCNC(=N)N)C(=O)N1CCC[C@H]1C(=O)N[C@@H](CO)C(=O)N[C@@H](CCC(=O)NCCOC[C@H]1O[C@@H](n2ccc(=O)[nH]c2=O)[C@H](O)[C@@H]1O)C(=O)N[C@@H](CCC(N)=O)C(=O)N[C@@H](CO)C(N)=O (H-RVPSE(X2)QS-NH2), CC(C)[C@H](NC(=O)[C@@H](N)CS)C(=O)N[C@H](C(=O)N1CCC[C@H]1C(=O)N[C@H](C(=O)N[C@@H](CCC(=O)NCCOC[C@H]1O[C@@H](n2ccc(=O)[nH]c2=O)[C@H](O)[C@@H]1O)C(=O)N[C@H](C(=O)N[C@@H](C)C(N)=O)[C@@H](C)O)C(C)C)[C@@H](C)O (H-CVTPVE(X2)TA-NH2), CC(C)[C@H](NC(=O)[C@@H](N)CCCNC(=N)N)C(=O)N1CCC[C@H]1C(=O)N[C@@H](CO)C(=O)N[C@@H](CCC(=O)NC[C@H]1O[C@@H](n2ccc(=O)[nH]c2=O)[C@H](O)[C@@H]1O)C(=O)N[C@@H](CCC(N)=O)C(=O)N[C@@H](CO)C(N)=O (H-RVPSE(X1)QS-NH2)

IC50, 193 µM:
H-RVPSAQS-NH2

IC50, 117 µM:
CC(C)[C@H](NC(=O)[C@@H](N)CS)C(=O)N[C@H](C(=O)N1CCC[C@H]1C(=O)N[C@H](C(=O)N[C@@H](CCCCNC(=O)c1ccc(CNC(=O)c2cc(=O)[nH]c3ccccc23)cc1)C(=O)N[C@H](C(=O)N[C@@H](C)C(N)=O)[C@@H](C)O)C(C)C)[C@@H](C)O (H-CVTPVK([4Amb-X4])TA-NH2)

These compounds were tested against T1, UDP-N-acetylglucosamine--peptide N-acetylglucosaminyltransferase 110 kDa subunit (Homo sapiens) (assay: Inhibition of OGT (unknown origin) at 1 mM using UDP-GlcNAc as substrate measured after 2 hrs by UDP-Glo luminescence assay relative to control).
Method in brief: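 Single-point OGT inhibition at 1 mM, read by UDP-Glo glycosyltransferase assay (UDP released from UDP-GlcNAc donor).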

inhibition, 90%:
O=C(O)c1ccc(CNC(=O)c2cc(=O)[nH]c3ccccc23)cc1, CCc1nnc(NC(=O)c2cc(=O)[nH]c3ccccc23)s1, CCOC(=O)CCCNC(=O)c1cc(=O)[nH]c2ccccc12, O=C(O)CCNC(=O)c1ccc(NC(=O)c2cc(=O)[nH]c3ccccc23)cc1, CCNC(=O)CCNC(=O)c1ccc(NC(=O)c2cc(=O)[nH]c3ccccc23)cc1, NS(=O)(=O)c1ccc(CNC(=O)c2cc(O)nc3ccccc23)cc1, CCOC(=O)C1CCC(CNC(=O)c2cc(=O)[nH]c3ccccc23)CC1 (stereo unspecified), COc1ccc(CNC(=O)c2cc(=O)[nH]c3ccccc23)cc1OC, Nc1ccc(CNC(=O)c2cc(=O)[nH]c3ccccc23)cc1, O=C(O)c1cc(O)nc2ccccc12, O=C(O)CCCNC(=O)c1cc(=O)[nH]c2ccccc12, Nc1ccccc1CNC(=O)c1cc(=O)[nH]c2ccccc12, O=C(NCc1ccc2c(c1)OCCO2)c1cc(=O)[nH]c2ccccc12, CC(C)(C)OC(=O)CNC(=O)c1cc(=O)[nH]c2ccccc12, O=C(O)CNC(=O)c1cc(=O)[nH]c2ccccc12, CC(C)(C)OC(=O)CCNC(=O)c1cc(=O)[nH]c2ccccc12, O=C(NCc1ccccc1)c1cc(O)nc2ccccc12, O=C(NCc1ccccc1Cl)c1cc(O)nc2ccccc12, O=C(O)CCNC(=O)c1cc(=O)[nH]c2ccccc12, CCOC(=O)c1ccc(CNC(=O)c2cc(=O)[nH]c3ccccc23)cc1, COc1ccc(CNC(=O)c2cc(=O)[nH]c3ccccc23)cc1, O=C(NCC1CCC(C(=O)O)CC1)c1cc(=O)[nH]c2ccccc12 (stereo unspecified)
